How the values were obtained:
Assay in all cases: Plaque inhibition test in fcwf-4 cells
[1] = tested on: type I FIPV strain KU-2; assay type: cell-based, feline infectious peritonitis virus; conditions: for Plaque reduction by serial dilutions of peptides: peptide 160, 80 and 40 μM, triplicate
Procedure, shortened: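 Strain KU-2 plaque assay in fcwf-4 cells. Peptide from a 10 mM DMSO stock was diluted to 100 μM, or to 160, 80 and 40 μM, in medium with 2% FCS and 25 μg/mL DEAE-dextran, with 30 min RT pretreatment; 1% DMSO was the solvent control. Without washing, 10 μL of 8000 pfu/mL virus added, 30 min at 37 °C. Wash, carboxymethyl cellulose overlay, 2 days at 37 °C, crystal violet. % plaque inhibition against virus-alone wells.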

[2] = tested on: type I FIPV strain UCD-1; assay type: cell-based, feline infectious peritonitis virus; conditions: peptide 100 μM
Procedure, shortened: (§1)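 Peptide (10 mM DMSO stock) diluted to 100 μM in medium with 2% FCS and 25 μg/mL DEAE-dextran, then applied to fcwf-4 cells for 30 min at RT. Same-fold DMSO (1%) served as solvent control. Without washing, 10 μL of 8000 pfu/mL virus added for 30 min at 37 °C. Cells washed, overlaid with 2% FCS/1.5% carboxymethyl cellulose for 2 days at 37 °C, formalin-fixed and crystal violet-stained. % plaque inhibition calculated against virus-alone wells.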

[3] = tested on: type I FIPV strain Black; assay type: cell-based, feline infectious peritonitis virus; conditions: peptide 100 μM
Procedure, shortened: as §1

[4] = tested on: type II FIPV strain 79-1146; assay type: cell-based, feline infectious peritonitis virus; conditions: peptide 100 μM
Procedure, shortened: as §1

[5] = tested on: FHV strain C7301; assay type: cell-based, feline herpesvirus; conditions: peptide 100 μM, fcwf-4 cells 30 min RT, triplicate
Procedure, shortened: as §1

[6] = tested on: FCV strain F4; assay type: cell-based, feline calicivirus; conditions: peptide 100 μM, fcwf-4 cells 30 min RT, triplicate
Procedure, shortened: as §1

[7] = fcwf-4 cells 30 min RT, vs 1% DMSO, triplicate

Sequence: LFYKYTSLQGLYTYSNLVEL [I-S1-22]
- Plaque reduction by serial dilutions of peptides [1]: dose-dependent

Sequence: YTDVMVDVNGTAITRLFYCD [I-S1-10]
- Plaque reduction by serial dilutions of peptides [1]: dose-dependent

Sequence: VNFSISSVEEYGFWTIAYTN [I-S1-8]
- Plaque reduction by serial dilutions of peptides [1]: dose-dependent

Sequence: YHWMNVTLHVVLNDTEKKYD [I-S1-16]
- Plaque inhibition, type I FIPV strain KU-2 ([1]; peptide 100 μM): ≥ 50%
- Plaque reduction by serial dilutions of peptides [1]: dose-dependent
- Plaque inhibition, type I FIPV strain UCD-1 ([2]; fcwf-4 cells): ≥ 50%
- Inhibition of infection by type I FIPV strain UCD-1 [2, 7]: significantly inhibited
- Plaque inhibition, type I FIPV strain Black ([3]; fcwf-4 cells): ≥ 50%
- Inhibition of infection by type I FIPV strain Black [3, 7]: significantly inhibited
- Plaque inhibition, type II FIPV strain 79-1146 ([4]; fcwf-4 cells): less than 50%
- Inhibition of infection by type II FIPV strain 79-1146 [4, 7]: significantly inhibited
- Inhibitory effect on infection by FHV strain C7301 [5]: no inhibitory effects
- Inhibitory effect on infection by FCV strain F4 [6]: no inhibitory effects

Source: paper PMC7114445 (Virus Research, 2015)
